Sampled rows, rich in hits. Any-hit rate of the full collection: about 0.85%.
CRFBP-R2 agonist: CRF-BP/CRF-R2 complex agonism. HEK293 CRF-R2/CRF-BP, calcium dye fluorescence (FLIPR); percent of saturating CRF peptide response. activation, % at 13.2 µM. hit rate 0.46% among 350,000. AID 588473;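 active = activation of at least 50%, plus an integration ratio under a set limit after plate pattern correction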;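 note: plate controls were neutral control wells without compound for no effect and CRF at EC100 for full effect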
OXTR potentiate: potentiators of human oxytocin receptor | P30559 | CHO-OTR cells, Fluo-8 calcium fluorescence, potentiator mode; 0% = oxytocin EC15, 100% = EC100 | activation, % at 3 µM | hit rate 0.061% among 320,000;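 active = activation above that plate's cutoff, the mean activation of tested compounds plus 3 SD, cut at about 6.6% in these data, passing the limit was not always enough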;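 note: 100% uses oxytocin at 75 nM as the full agonist control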
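Material: CHO-OTR cells, human receptor; compound dosing: single dose, 3.0 µM nominal final compound concentration; schedule: 6 min compound pre-incubation at room temperature, 100 s kinetic read; measured by: kinetic Fluo-8 calcium fluorescence; read-out basis: % activation vs EC15 and EC100 oxytocin; controls: EC15 oxytocin alone as 0%, 75 nM oxytocin as 100%; replicates: singlicate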
V1aR counter: V1a receptor agonism, counter-screen for OXTR agonists; CHO-V1R cells, Fluo-8 calcium fluorescence, agonist mode; 0% DMSO, 100% 3 nM vasopressin; AID 2797; hit rate 0.25% among 320,000; activation, % at 3 µM;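 active = activation above the mean activation of all tested compounds plus 3 SD, per screening run, cut at about 20% in these data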;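 note: signal is peak over basal fluorescence ratio across a 100 second FLIPR read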
zfTRPN1 agonist: agonists of zebrafish TRPN1 channel; HEK293 zebrafish TRPN1-YFP, Fluo-8 calcium fluorescence; 100% = response to 87 µM carbachol; activation, % at 3 µM; hit rate 0.18% among 220,000;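 active = activation above its plate's cutoff, the mean activation of test wells on that plate plus 3 SD, cut at about 19% in these data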;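 note: 0% = DMSO alone and 100% = 87 µM carbachol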
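System: zebrafish TRPN1-YFP in HEK293 cells / Dosing: 3 µM single point / Timing: dye loading 1 h at 37 °C, then 30 min room temperature / Signal: Fluo-8 calcium fluorescence, excitation 470-495 nm, emission 515-575 nm / Read-out basis: percent activation from peak over basal fluorescence ratio, control-normalized / Control set: high carbachol 87 µM, low DMSO alone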
OXTR agonist: activates the human oxytocin receptor; CHO-OTR cells, Fluo-8 calcium fluorescence; normalized: DMSO 0%, oxytocin 100%; hit rate 0.32% among 320,000; activation, % at 3 µM; P30559; AID 2435;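 active = activation above the mean of all tested compounds plus 3 SD, cutoff set per screening run, cut at about 20% in these data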;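 note: peak over basal fluorescence ratio from a 100 s FLIPR kinetic read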
TRPML3 ag: activates the human TRPML3 channel; hit rate 0.29% among 220,000; HEK293 TRPML3-YFP, Fluo-8 calcium fluorescence; 100% = the carbachol control signal; AID 1448; Q8TDD5; activation, % at 3 µM;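 active = activation above its plate's cutoff, the mean activation of the plate's test wells plus 3 SD, cut at about 12% in these data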;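 note: 0% = DMSO only wells and 100% = carbachol wells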
Target sequence (Q8TDD5 whole entry, looked up): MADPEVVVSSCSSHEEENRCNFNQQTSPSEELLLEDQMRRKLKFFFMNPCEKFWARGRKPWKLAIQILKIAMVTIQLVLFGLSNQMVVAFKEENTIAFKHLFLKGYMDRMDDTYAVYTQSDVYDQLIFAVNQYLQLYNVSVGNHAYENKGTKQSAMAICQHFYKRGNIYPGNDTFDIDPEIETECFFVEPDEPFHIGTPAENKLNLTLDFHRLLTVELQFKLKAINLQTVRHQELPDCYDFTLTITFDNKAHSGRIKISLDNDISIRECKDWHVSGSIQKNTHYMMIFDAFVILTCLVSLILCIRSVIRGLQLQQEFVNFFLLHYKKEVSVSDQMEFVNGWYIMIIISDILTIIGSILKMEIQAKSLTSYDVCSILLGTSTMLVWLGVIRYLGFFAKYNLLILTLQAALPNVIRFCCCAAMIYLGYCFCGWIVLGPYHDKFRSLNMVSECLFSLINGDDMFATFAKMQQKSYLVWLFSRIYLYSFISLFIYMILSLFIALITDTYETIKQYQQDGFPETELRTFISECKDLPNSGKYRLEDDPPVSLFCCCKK
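Test system – HEK293 line with stable expression of human TRPML3-YFP channel · Control set – carbachol 87 µM final as high control (100%), DMSO as low control (0%) · Signal – Fluo-8 calcium dye fluorescence, ex 470-495, em 515-575 nm · Incubation – 1-h 37 °C dye load, 5-s basal, 120-s post-compound reads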
The depositor's hits bear a star; / = not tested or not shown.

SMILES | CRFBP-R2 agonist | OXTR potentiate | V1aR counter | zfTRPN1 agonist | OXTR agonist | TRPML3 ag
Oc1[nH]c2ccccc2c1N=Nc1ccccn1 | -1 | / | / | / | / | /
COc1cccc2c1C(=O)c1c(O)c3c(c(O)c1C2=O)C[C@@](O)(C(=O)CO)C[C@@H]3O[C@H]1C[C@H](N)[C@H](O)[C@H](C)O1 | 93* | -10 | 23* | 27* | 25* | 11
Cc1ccc(C(=O)Nc2cccc(S(=O)(=O)N3CCCC3)c2)o1 | -1 | 0 | 1 | / | 1 | /
CCC1CCCCN1C(=O)COC(=O)COc1ccc(Br)cc1 (configuration not stated) | 93* | -7 | 2 | / | 4 | /
COc1ccc(C2(C)NC(=O)N(CC(=O)c3cc(C)n(C4CC4)c3C)C2=O)cc1 (configuration not stated) | 100* | -16 | 45* | / | 49* | /
COc1cccc(NC(=O)c2nnn(CC(=O)Nc3cc(C)cc(C)c3)c2N)c1 | 1 | -12 | 2 | / | 5 | /
Nc1ccc(-c2cnc3ccccc3n2)cc1 | -1 | 1 | 0 | / | -2 | /
CCOC(=O)NC(=O)/C(C#N)=C\Nc1sccc1C(=O)OC | 48 | -8 | 53* | 22* | 57* | 18*
CCOc1ccc(S(=O)(=O)N2CCCC2)c2ccccc12 | -1 | / | / | / | / | /
COc1ccccc1C(=O)NNC(=S)NC(=O)c1sc2ccccc2c1Cl | 170* | -12 | 34* | 1 | 49* | 2
O=C(COc1cccc(Cl)c1)NNC(=S)Nc1ccccc1 | -3 | -4 | -1 | 2 | 0 | 1
O=C(CCc1nnc(C2(c3ccc(Cl)cc3)CCC2)o1)N1CCCC(O)C1 (configuration not stated) | 0 | -5 | 1 | / | 0 | /
Clc1cc(Cl)c(OCCCCn2cncn2)c(Cl)c1 | -3 | -19 | 0 | / | -1 | /
Cc1ccc2c(C(=O)CNc3nncs3)c(C)[nH]c2c1 | 2 | 4 | 0 | 0 | 2 | 1
COc1cc(/C=C2/SC(=Nc3ccc(O)cc3)NC2=O)cc(OC)c1O | 13 | 6 | 6 | 5 | 5 | 5
O=C(Nc1ccccc1)Nc1ccc(Cl)c(S(=O)(=O)N2CCOCC2)c1 | 16 | -13 | 14 | 23* | 17 | 13*
CCOc1cccc2sc(N(CCCN(C)C)C(=O)c3ccc(S(=O)(=O)N4CCc5ccccc5C4)cc3)nc12 | 2 | -16 | 35* | / | 25* | /
O=C(CCCN=C1NS(=O)(=O)c2ccccc21)OCC(=O)c1ccc(F)cc1 | 22 | -9 | 23* | / | 20* | /
Cc1cccc(OCCNc2cc(N3CCN(C)CC3)ccc2[N+](=O)[O-])c1 | -3 | 2 | 6 | 0 | 4 | 1
C[C@@H]1CN([C@@H](C)CO)C(=O)CCCn2nncc2CO[C@H]1CN(C)Cc1cccc(C(F)(F)F)c1 | 4 | / | / | / | / | /
CSc1ncccc1C(=O)Nc1ccc(OC(F)(F)F)cc1 | 1 | -5 | 3 | 0 | 2 | 1
CCN(CC)S(=O)(=O)c1cccc(NC(=O)CN2C(=O)NC3(CCOc4ccccc43)C2=O)c1 (configuration not stated) | 2 | / | / | / | / | /
CCCCC(=O)Nc1nc(C)c(C(C)=O)s1 | 1 | 5 | 0 | 0 | 0 | 0
CCn1c(=O)c(C(=O)NNC(=O)c2ccccc2F)c(O)c2ccccc21 | 100* | -11 | 52* | / | 28* | /
CCN1C(=O)c2cccc3c(S(=O)(=O)Nc4ccccc4OC)ccc1c23 | 129* | -19 | 11 | 46* | 11 | 123*
SMILES | CRFBP-R2 agonist | OXTR potentiate | V1aR counter | zfTRPN1 agonist | OXTR agonist | TRPML3 ag
CN1C/C(=C\c2ccc(N3CCOCC3)cc2)C(=O)/C(=C/c2ccc(N3CCOCC3)cc2)C1 | 66* | -8 | 16 | 10 | 7 | 7
COc1cc(/C=C/C(=O)NC(=O)c2ccccc2O)ccc1O | 0 | 6 | 1 | / | -1 | /
C[C@H]1CCC(=O)N([C@H](CN=[N+]=[N-])Cc2ccccc2)CC1 | -3 | -5 | -1 | / | -2 | /
N#Cc1ccc(C(=O)Nc2cccc3ccccc23)c(F)c1 | 0 | -5 | -1 | / | -2 | /
Cc1cc(NC(=O)COC(=O)CNC(=O)c2cccs2)c([N+](=O)[O-])cc1C | -3 | -10 | 1 | / | -1 | /
CCCN1C(=O)/C(=C\C=C2\N(CC)c3ccccc3C2(C)C)SC1=S | 125* | / | / | 7 | / | 2
Cc1ccc(CC(=O)NNC(=O)c2ccncc2)cc1C | 1 | -2 | 0 | / | -2 | /
Cc1ccc(-c2noc(CCC(=O)NCCCN3CCN(c4cccc(Cl)c4)CC3)n2)cc1 | 3 | -21 | 21* | 2 | 31* | 2
COc1ccccc1NC(=O)N1CCN(C(=O)c2ccco2)CC1 | 5 | -6 | 0 | / | 0 | /
CNC(=O)C1CCN(S(=O)(=O)c2c(C)noc2/C=C/c2ccc(OC)cc2)CC1 | 54* | -2 | 4 | / | -1 | /
CC(=Nc1ccc(O)cc1)c1sc2ccccc2c1O | 27 | -12 | 7 | 2 | 8 | 2
Cn1c2c(c(=O)n(C)c1=O)C(C(F)(F)F)(C(F)(F)F)N=C(c1ccc(Cl)cc1)N2 | 83* | -8 | 8 | 29* | 14 | 20*
Cc1ccc(C)c(NC(=O)c2ccccc2O)c1 | 62* | -19 | 6 | 14 | 14 | 2
CCCOc1ccc(C(=O)NC(=S)NNC(=O)c2c(-c3ccccc3)noc2C)cc1 | 145* | -19 | 106* | 99* | 93* | 52*
Cc1ccc(Cc2cnc(N3C(=N)SC(C)C3=O)s2)cc1 (configuration not stated) | -1 | -10 | 1 | 1 | 0 | 1
CC(=O)c1ccc(OCC(O)CN2CCN(S(=O)(=O)c3c(C)c(C)cc(C)c3C)CC2)cc1 (configuration not stated) | 2 | -15 | 18 | / | 14 | /
COc1ccc(C=NNc2ccc([N+](=O)[O-])cc2S(=O)(=O)Nc2ccccc2C(=O)O)cc1OC | 1 | -8 | 0 | / | -1 | /
CCN(CC)c1ccc(/C=c2\sc3nnc(-c4ccccc4Cl)n3c2=O)cc1 | 112* | -8 | 13 | 1 | 7 | 2
Cc1ccc(S(=O)(=O)N2C(=O)CCC2C(=O)N2CCCCC2)cc1 (configuration not stated) | 0 | -6 | 1 | / | -1 | /
COc1ccc(/C(O)=C/c2nc3ccccc3n(-c3ccccc3)c2=O)cc1 | 132* | -22 | 1 | 3 | 1 | 1
O=C(Nc1ccccc1)c1ccc(S(=O)(=O)N2CCCCC2)cc1 | -1 | -7 | 5 | 2 | 3 | 1
CCN(CC)Cc1ccccc1CNC(=O)c1cccc(S(=O)(=O)Nc2ccc3c(c2)OCO3)c1 | 0 | -10 | 1 | / | 3 | /
O=C(O)Cn1ccc2cc(S(=O)(=O)N3CCCCCC3)ccc21 | -2 | -7 | 0 | / | 0 | /
Cn1cccc1/C=C1\CCC/C(=C\c2cccn2C)C1=O | 155* | -14 | 44* | 0 | 75* | 1
CCOc1ccccc1N(CC(=O)N1CCOCC1)S(=O)(=O)c1ccc(SC)cc1 | 109* | / | / | 57* | / | 199*
Cc1ccc(S(=O)(=O)/N=C2/NC(=O)/C(=C/c3cc([N+](=O)[O-])ccc3O)S2)cc1 | 67* | -13 | 34* | / | 26* | /

High-throughput results from PubChem.
